{"source": "ChEMBL document CHEMBL1255404", "about": "“Spread of OXA-48-encoding plasmid in Turkey and beyond” (2010)", "format_in_all_cases": "functional", "key": {"[1]": {"test_system": "Escherichia coli", "assay": "Antimicrobial activity against Escherichia coli isolate J53 harboring pE containing beta-lactamase OXA-48 located within transposon Tn1999.2 by Etest method", "method_in_brief": "(§1)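 β-Lactam MICs read with Etest strips. Strains are E. coli J53 recipient and J53 transconjugants carrying OXA-48-positive plasmids recovered from clinical enterobacterial isolates.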"}, "[2]": {"test_system": "Klebsiella pneumoniae", "assay": "Antimicrobial activity against Klebsiella pneumoniae isolate Kp7A expressing beta-lactamase OXA-48 by Etest method", "method_in_brief": "(§2)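 MICs of β-lactams read from Etest strips. The test organisms are carbapenem-resistant, OXA-48-positive clinical Enterobacteriaceae isolates recovered from Turkey, Lebanon, Egypt, France and Belgium.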"}, "[3]": {"test_system": "Escherichia coli", "assay": "Antimicrobial activity against Escherichia coli isolate A expressing beta-lactamase OXA-48 and TEM-150 by Etest method"}, "[4]": {"test_system": "Escherichia coli", "assay": "Antimicrobial activity against Escherichia coli isolate J53 harboring p6A containing beta-lactamase OXA-48 located within transposon Tn1999 by Etest method", "method_in_brief": "as §1"}, "[5]": {"test_system": "Escherichia coli", "assay": "Antimicrobial activity against Escherichia coli isolate J53 harboring pA-1 containing beta-lactamase OXA-48 located within transposon Tn1999 by Etest method", "method_in_brief": "as §1"}, "[6]": {"test_system": "Klebsiella pneumoniae", "assay": "Antimicrobial activity against Klebsiella pneumoniae isolate Kp5A expressing beta-lactamase OXA-48 and SHV-5 by Etest method"}, "[7]": {"test_system": "Escherichia coli", "assay": "Antimicrobial activity against Escherichia coli isolate J53 harboring pBEL containing beta-lactamase OXA-48 located within transposon Tn1999.2 by Etest method", "method_in_brief": "as §1"}, "[8]": {"test_system": "Escherichia coli", "assay": "Antimicrobial activity against Escherichia coli isolate J53 harboring p5A containing beta-lactamase OXA-48 located within transposon Tn1999 by Etest method", "method_in_brief": "as §1"}, "[9]": {"test_system": "Escherichia coli", "assay": "Antimicrobial activity against Escherichia coli isolate J53 harboring pL containing beta-lactamase OXA-48 located within transposon Tn1999.2 by Etest method", "method_in_brief": "as §1"}, "[10]": {"test_system": "Klebsiella pneumoniae", "assay": "Antimicrobial activity against Klebsiella pneumoniae isolate KpBIC expressing beta-lactamase OXA-48 by Etest method", "method_in_brief": "as §2"}, "[11]": {"test_system": "Klebsiella pneumoniae", "assay": "Antimicrobial activity against Klebsiella pneumoniae isolate KpL expressing beta-lactamase OXA-48 by Etest method"}, "[12]": {"test_system": "Escherichia coli", "assay": "Antimicrobial activity against Escherichia coli isolate J53 harboring pCF containing beta-lactamase OXA-48 located within transposon Tn1999 by Etest method", "method_in_brief": "as §1"}, "[13]": {"test_system": "Escherichia coli", "assay": "Antimicrobial activity against Escherichia coli isolate J53 harboring p3A containing beta-lactamase OXA-48 located within transposon Tn1999 by Etest method", "method_in_brief": "as §1"}, "[14]": {"test_system": "Escherichia coli", "assay": "Antimicrobial activity against Escherichia coli isolate J53 harboring pEcA containing beta-lactamase OXA-48 located within transposon Tn1999.2 by Etest method", "method_in_brief": "as §1"}, "[15]": {"test_system": "Klebsiella pneumoniae", "assay": "Antimicrobial activity against Klebsiella pneumoniae isolate Kp11978 expressing beta-lactamase OXA-48, SHV-2a and TEM-1 by Etest method"}, "[16]": {"test_system": "Citrobacter freundii", "assay": "Antimicrobial activity against Citrobacter freundii isolate expressing beta-lactamase OXA-48 by Etest method"}, "[17]": {"test_system": "Escherichia coli", "assay": "Antimicrobial activity against Escherichia coli isolate J53 by Etest method", "method_in_brief": "as §1"}, "[18]": {"test_system": "Klebsiella pneumoniae", "assay": "Antimicrobial activity against Klebsiella pneumoniae isolate Kp3A expressing beta-lactamase OXA-48 by Etest method", "method_in_brief": "as §2"}, "[19]": {"test_system": "Klebsiella pneumoniae", "assay": "Antimicrobial activity against Klebsiella pneumoniae isolate KpI-1 expressing beta-lactamase OXA-48 and CTX-M-15 by Etest method"}, "[20]": {"test_system": "Enterobacter cloacae", "assay": "Antimicrobial activity against Enterobacter cloacae isolate 2 expressing beta-lactamase OXA-48 and SHV-5 by Etest method"}, "[21]": {"test_system": "Providencia rettgeri", "assay": "Antimicrobial activity against Providencia rettgeri isolate expressing beta-lactamase OXA-48 and TEM-101 by Etest method"}, "[22]": {"test_system": "Klebsiella pneumoniae", "assay": "Antimicrobial activity against Klebsiella pneumoniae isolate KpI-2 expressing beta-lactamase OXA-48 and CTX-M-15 by Etest method"}, "[23]": {"test_system": "Enterobacter cloacae", "assay": "Antimicrobial activity against Enterobacter cloacae isolate 1 expressing beta-lactamase OXA-48 and SHV-5 by Etest method"}, "[24]": {"test_system": "Escherichia coli", "assay": "Antimicrobial activity against Escherichia coli isolate J53 harboring pI-2 containing beta-lactamase OXA-48 located within transposon Tn1999.2 by Etest method", "method_in_brief": "as §1"}, "[25]": {"test_system": "Escherichia coli", "assay": "Antimicrobial activity against Escherichia coli isolate J53 harboring p7A containing beta-lactamase OXA-48 located within transposon Tn1999 by Etest method", "method_in_brief": "as §1"}, "[26]": {"test_system": "Klebsiella pneumoniae", "assay": "Antimicrobial activity against Klebsiella pneumoniae isolate KpBEL expressing beta-lactamase OXA-48 by Etest method", "method_in_brief": "as §2"}, "[27]": {"test_system": "Klebsiella pneumoniae", "assay": "Antimicrobial activity against Klebsiella pneumoniae isolate KpE expressing beta-lactamase OXA-48 and CTX-M-15 by Etest method"}, "[28]": {"test_system": "Escherichia coli", "assay": "Antimicrobial activity against Escherichia coli isolate TOP10 by Etest method", "method_in_brief": "(§3)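 β-Lactam MICs read with Etest strips. Strains are E. coli TOP10 host and TOP10 transformants made with plasmid DNA extract when conjugation failed. Transformants were selected on LB agar with ticarcillin 50 μg/ml.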"}, "[29]": {"test_system": "Escherichia coli", "assay": "Antimicrobial activity against Escherichia coli isolate J53 harboring pBb containing beta-lactamase OXA-48 located within transposon Tn1999.2 by Etest method", "method_in_brief": "as §1"}, "[30]": {"test_system": "Escherichia coli", "assay": "Antimicrobial activity against Escherichia coli isolate J53 harboring pEnc2 containing beta-lactamase OXA-48 located within transposon Tn1999 by Etest method", "method_in_brief": "as §1"}, "[31]": {"test_system": "Escherichia coli", "assay": "Antimicrobial activity against Escherichia coli isolate TOP10 harboring pBIC containing beta-lactamase OXA-48 located within transposon Tn1999.2 by Etest method", "method_in_brief": "as §3"}, "[32]": {"test_system": "Escherichia coli", "assay": "Antimicrobial activity against Escherichia coli isolate J53 harboring pEnc1 containing beta-lactamase OXA-48 located within transposon Tn1999 by Etest method", "method_in_brief": "as §1"}, "[33]": {"test_system": "Klebsiella pneumoniae", "assay": "Antimicrobial activity against Klebsiella pneumoniae isolate KpB expressing OXA-48 and CTX-M-15 by Etest method"}, "[34]": {"test_system": "Escherichia coli", "assay": "Antimicrobial activity against Escherichia coli isolate TOP10 harboring pPR containing beta-lactamase and TEM-101 by Etest method", "method_in_brief": "as §3"}, "[35]": {"test_system": "Escherichia coli", "assay": "Antimicrobial activity against Escherichia coli isolate J53 harboring p4A containing beta-lactamase OXA-48 located within transposon Tn1999 by Etest method", "method_in_brief": "as §1"}, "[36]": {"test_system": "Escherichia coli", "assay": "Antimicrobial activity against Escherichia coli isolate J53 harboring pI-1 containing beta-lactamase OXA-48 located within transposon Tn1999.2 by Etest method", "method_in_brief": "as §1"}, "[37]": {"test_system": "Klebsiella pneumoniae", "assay": "Antimicrobial activity against Klebsiella pneumoniae isolate Kp4A expressing beta-lactamase OXA-48 and CTX-M-15 by Etest method"}, "[38]": {"test_system": "Klebsiella pneumoniae", "assay": "Antimicrobial activity against Klebsiella pneumoniae isolate Kp6A expressing beta-lactamase OXA-48 and TEM-150 by Etest method"}}, "data": [{"compound": "CC(C)(O/N=C(\\C(=O)N[C@@H]1C(=O)N2C(C(=O)[O-])=C(C[n+]3ccccc3)CS[C@H]12)c1csc(N)n1)C(=O)O", "note": "[CEFTAZIDIME]", "values": [{"measurement": "MIC", "setting": "[1]", "value": 0.12, "unit": "µg/mL"}, {"measurement": "MIC", "setting": "[2]", "value": 0.12, "unit": "µg/mL"}, {"measurement": "MIC", "setting": "[3]", "value": 512, "unit": "µg/mL"}, {"measurement": "MIC", "setting": "[4]", "value": 0.12, "unit": "µg/mL"}, {"measurement": "MIC", "setting": "[5]", "value": 0.12, "unit": "µg/mL"}, {"measurement": "MIC", "setting": "[6]", "value": 512, "unit": "µg/mL"}, {"measurement": "MIC", "setting": "[7]", "value": 0.75, "unit": "µg/mL"}, {"measurement": "MIC", "setting": "[8]", "value": 0.12, "unit": "µg/mL"}, {"measurement": "MIC", "setting": "[9]", "value": 0.75, "unit": "µg/mL"}, {"measurement": "MIC", "setting": "[10]", "value": 0.12, "unit": "µg/mL"}, {"measurement": "MIC", "setting": "[11]", "value": 0.75, "unit": "µg/mL"}, {"measurement": "MIC", "setting": "[12]", "value": 0.75, "unit": "µg/mL"}, {"measurement": "MIC", "setting": "[13]", "value": 0.25, "unit": "µg/mL"}, {"measurement": "MIC", "setting": "[14]", "value": 0.75, "unit": "µg/mL"}, {"measurement": "MIC", "setting": "[15]", "value": 512, "unit": "µg/mL"}, {"measurement": "MIC", "setting": "[16]", "value": 512, "unit": "µg/mL"}, {"measurement": "MIC", "setting": "[17]", "value": 0.06, "unit": "µg/mL"}, {"measurement": "MIC", "setting": "[18]", "value": 0.25, "unit": "µg/mL"}, {"measurement": "MIC", "setting": "[19]", "value": 512, "unit": "µg/mL"}, {"measurement": "MIC", "setting": "[20]", "value": 32, "unit": "µg/mL"}, {"measurement": "MIC", "setting": "[21]", "value": 512, "unit": "µg/mL"}, {"measurement": "MIC", "setting": "[22]", "value": 512, "unit": "µg/mL"}, {"measurement": "MIC", "setting": "[23]", "value": "> 512", "unit": "µg/mL"}, {"measurement": "MIC", "setting": "[24]", "value": 0.12, "unit": "µg/mL"}, {"measurement": "MIC", "setting": "[25]", "value": 0.12, "unit": "µg/mL"}, {"measurement": "MIC", "setting": "[26]", "value": 1, "unit": "µg/mL"}, {"measurement": "MIC", "setting": "[27]", "value": 512, "unit": "µg/mL"}, {"measurement": "MIC", "setting": "[28]", "value": 0.06, "unit": "µg/mL"}, {"measurement": "MIC", "setting": "[29]", "value": 1, "unit": "µg/mL"}, {"measurement": "MIC", "setting": "[30]", "value": 0.75, "unit": "µg/mL"}, {"measurement": "MIC", "setting": "[31]", "value": 0.12, "unit": "µg/mL"}, {"measurement": "MIC", "setting": "[32]", "value": 0.75, "unit": "µg/mL"}, {"measurement": "MIC", "setting": "[33]", "value": "> 512", "unit": "µg/mL"}, {"measurement": "MIC", "setting": "[34]", "value": 512, "unit": "µg/mL"}, {"measurement": "MIC", "setting": "[35]", "value": 0.12, "unit": "µg/mL"}, {"measurement": "MIC", "setting": "[36]", "value": 0.12, "unit": "µg/mL"}, {"measurement": "MIC", "setting": "[37]", "value": 512, "unit": "µg/mL"}, {"measurement": "MIC", "setting": "[38]", "value": 512, "unit": "µg/mL"}]}]}
